TRPC6 activator = mouse TRPC6 channel activators, primary screen, cell-based, HEK293, membrane potential dye | Short transient receptor potential channel 6 (Mus musculus), Q61143 | HEK293-TRPC6 membrane potential dye fluorescence; hits give high values | hit rate 0.13% among 310,000 | AID 2550, 2010 | B-score at 10 µM;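 active = B-score of the integrated fluorescence ratio above library mean plus 3 SD, and starting fluorescence ratio within library mean plus 5 SD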;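 also: higher score means more depolarization so channel activation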
TRPC4 inh = inhibitors of mouse TRPC4 channel, primary screen, Fluo4 calcium, HEK293 TRPC4beta/mu-opioid cells | DAMGO-evoked Fluo4 calcium flux; hits give low values | hit rate 0.39% among 300,000 | Short transient receptor potential channel 4 (Mus musculus), Q9QUQ5 | B-score at 10 µM;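 active = B-score over 3 SD under the library average, no early fluorescence shift, positive overall ratio signal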
Target sequence (Q9QUQ5 whole entry, looked up): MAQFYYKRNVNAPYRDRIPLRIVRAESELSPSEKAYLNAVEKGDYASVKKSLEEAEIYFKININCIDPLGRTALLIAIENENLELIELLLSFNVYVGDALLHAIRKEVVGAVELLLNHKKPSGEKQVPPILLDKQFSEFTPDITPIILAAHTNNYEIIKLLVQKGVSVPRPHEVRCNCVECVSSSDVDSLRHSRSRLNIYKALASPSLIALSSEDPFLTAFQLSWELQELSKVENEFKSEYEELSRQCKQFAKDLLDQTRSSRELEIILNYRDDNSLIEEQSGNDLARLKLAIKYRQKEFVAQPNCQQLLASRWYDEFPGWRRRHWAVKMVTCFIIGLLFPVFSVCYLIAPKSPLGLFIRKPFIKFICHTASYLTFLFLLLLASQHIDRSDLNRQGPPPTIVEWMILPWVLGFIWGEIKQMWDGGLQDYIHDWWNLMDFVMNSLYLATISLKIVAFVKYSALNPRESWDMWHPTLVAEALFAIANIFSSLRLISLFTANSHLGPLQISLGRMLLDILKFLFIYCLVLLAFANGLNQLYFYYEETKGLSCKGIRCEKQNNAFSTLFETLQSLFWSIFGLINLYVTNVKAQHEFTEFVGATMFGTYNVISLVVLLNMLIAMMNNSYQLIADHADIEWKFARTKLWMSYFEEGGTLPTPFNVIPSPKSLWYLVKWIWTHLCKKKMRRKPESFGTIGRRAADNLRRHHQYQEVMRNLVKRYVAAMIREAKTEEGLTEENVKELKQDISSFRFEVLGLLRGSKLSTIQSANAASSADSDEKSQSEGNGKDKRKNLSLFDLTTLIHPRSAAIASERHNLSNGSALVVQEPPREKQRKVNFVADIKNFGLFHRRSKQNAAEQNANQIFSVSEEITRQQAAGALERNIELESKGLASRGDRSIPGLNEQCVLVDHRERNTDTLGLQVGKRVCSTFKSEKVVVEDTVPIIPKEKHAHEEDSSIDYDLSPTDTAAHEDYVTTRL
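Assay system: Stable TRPC4beta/mu-opioid receptor HEK293 cells | Reagent: DAMGO in two steps, submaximal then maximal | Compound dosing: Single concentration per test compound | Signal: Fluo4 Ca2+ flux fluorescence | Evaluation: Per-well B score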
TRPC4 agonist = activators of mouse TRPC4 channel, primary screen, Fluo4 calcium, HEK293 TRPC4beta/mu-opioid cells. Short transient receptor potential channel 4 (Mus musculus), Q9QUQ5. Fluo4 calcium fluorescence; hits give high values. B-score at 10 µM. hit rate 0.49% among 310,000;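 active = B-score above 5 SD of library B-scores, and initial fluorescence ratio not above library mean plus 5 SD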;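 also: positive B-score marks a calcium rise read as TRPC4 activation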
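Assay system: HEK293 stable line with TRPC4beta plus mu-opioid receptor; schedule: 45 min room-temperature Fluo4 loading, 110 s read; technique: kinetic Fluo4 calcium fluorescence; evaluation: integrated baseline-normalised fluorescence ratio, converted to per-well B score; controls: buffer (low) and maximal DAMGO (high)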
TRPC4 potent = positive allosteric modulators of TRPC4, primary screen, cell-based, mouse TRPC4beta, HEK293 mu-opioid, Fluo-4 calcium; AID 2227, 2009; Short transient receptor potential channel 4 (Mus musculus), Q9QUQ5; hit rate 0.42% among 310,000; DAMGO EC20, Fluo-4 Ca2+ flux; hits give high values; B-score at 10 µM;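 active = B-score of calcium response area above 5 SD of library B-scores, with initial fluorescence ratio within 5 SD of library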;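 also: B-score of integrated fluorescence ratio over time as area under calcium response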
TRPC6 inh = mouse TRPC6 channel inhibitors, primary screen, cell-based, HEK293, membrane potential dye. ACh-evoked depolarization; hits give low values. B-score at 10 µM. hit rate 1.1% among 310,000;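 active = B-score under library mean minus 3 SD, initial fluorescence not abnormally high, positive integrated signal ratio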;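 also: B-score derived from integrated fluorescence ratio over the kinetic read; more negative B-score means stronger inhibition of depolarization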
Kir21 block = inhibitors of mouse Kir2.1 inward-rectifier potassium channel; HEK293-Kir2.1, FluxOR thallium flux fluorescence; hits give low values; B-score at 10 µM; Inward rectifier potassium channel 2 (Mus musculus), P35561; hit rate 0.85% among 310,000;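 active = fluorescence ratio B-score at or below minus 3 SD of library scores, with starting-brightness B-score within 2 SD, cut at about -4.2 in these data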;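 also: channel flux triggered by added potassium and thallium sulfate stimulus; B-score of peak minus minimum fluorescence over baseline after thallium stimulus; more negative B-score means stronger Kir2.1 block with less thallium influx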
* = called active by the depositor. An excerpt weighted towards active compounds, which were near 2.9% of everything screened.

Screening Cc1nc2c(C)cccc2cc1C(=O)N/N=C/c1cccnc1 returned TRPC6 activator inactive, TRPC4 inh inactive, TRPC4 agonist inactive, TRPC4 potent inactive, TRPC6 inh inactive and Kir21 block -2.1.
Screening C=CCOc1c(Br)cc(/C=N/O)cc1OCC returned TRPC6 activator inactive, TRPC4 inh inactive, TRPC4 agonist inactive, TRPC4 potent inactive, TRPC6 inh inactive and Kir21 block -6*.
Screening COC(=O)C1=C(C)N(Cc2ccccc2)C(=NCc2ccccc2)N[C@H]1c1cccc(F)c1 returned TRPC6 activator inactive, TRPC4 inh inactive, TRPC4 agonist inactive, TRPC4 potent inactive, TRPC6 inh inactive and Kir21 block -8.8*.
`Cc1ccc(NC(=O)c2cc(N3C(=O)C=CC3=O)ccc2N2CCOCC2)cc1` gave TRPC6 activator inactive, TRPC4 inh -6*, TRPC4 agonist inactive, TRPC4 potent inactive, TRPC6 inh inactive and Kir21 block -3.9.
Cc1[nH]c2c(C)cccc2c1CN1CCC(CO)(Cc2ccccc2)CC1 was read as TRPC6 activator inactive, TRPC4 inh inactive, TRPC4 agonist inactive, TRPC4 potent inactive, TRPC6 inh inactive and Kir21 block -1.5.
Screening COc1ccc(C(CCNCc2ccc(F)cc2)c2ccc(F)cc2)cc1 (configuration not stated) returned TRPC6 activator inactive, TRPC4 inh inactive, TRPC4 agonist inactive, TRPC4 potent inactive, TRPC6 inh inactive and Kir21 block -5*.
C=CCNC(=O)c1cc2c(=O)n3cc(C)ccc3nc2nc1NCC1CCCO1 (configuration not stated) was read as TRPC6 activator inactive, TRPC4 inh inactive, TRPC4 agonist inactive, TRPC4 potent inactive, TRPC6 inh -5.9* and Kir21 block 1.4.
`Cc1cc(NC(=O)Nc2cccc(Cl)c2)n(-c2ccccn2)n1` gave TRPC6 activator inactive, TRPC4 inh inactive, TRPC4 agonist inactive, TRPC4 potent inactive, TRPC6 inh -5.2* and Kir21 block 1.
`Cc1ccccc1CSCc1nc2ccccc2[nH]1` gave TRPC6 activator inactive, TRPC4 inh inactive, TRPC4 agonist inactive, TRPC4 potent inactive, TRPC6 inh inactive and Kir21 block -0.07.
Cc1ccc(OCC(=O)c2ccc3c(c2)CCCC3)cc1C was read as TRPC6 activator inactive, TRPC4 inh inactive, TRPC4 agonist inactive, TRPC4 potent inactive, TRPC6 inh inactive and Kir21 block 1.1.
`CCOc1ccc(/C=C2\SC(=S)N(C(C(=O)O)c3ccccc3)C2=O)cc1OC` (configuration not stated) gave TRPC6 activator inactive, TRPC4 inh inactive, TRPC4 agonist inactive, TRPC4 potent inactive, TRPC6 inh inactive and Kir21 block -0.04.
For O=C(O)C(Nc1nc(C(F)(F)F)nc2ccccc12)c1ccccc1 (configuration not stated) the results were TRPC6 activator inactive, TRPC4 inh inactive, TRPC4 agonist inactive, TRPC4 potent inactive, TRPC6 inh inactive and Kir21 block 0.99.
CCOC(=O)C1(CCOC)CCN(Cc2ccncc2)CC1 was read as TRPC6 activator inactive, TRPC4 inh inactive, TRPC4 agonist inactive, TRPC4 potent inactive, TRPC6 inh inactive and Kir21 block 0.65.
For Cc1csc2c(N3CCN(C(=S)Nc4ccc(F)cc4F)CC3)ncnc12 the results were TRPC6 activator inactive, TRPC4 inh inactive, TRPC4 agonist 124*, TRPC4 potent inactive, TRPC6 inh inactive and Kir21 block 0.65.
`O=S(=O)(Nc1ccc(S(=O)(=O)Nc2ccccc2)cc1)c1ccccc1` gave TRPC6 activator inactive, TRPC4 inh inactive, TRPC4 agonist inactive, TRPC4 potent 11*, TRPC6 inh inactive and Kir21 block 0.
`O=C(CCc1ccc(S(=O)(=O)N2CCOCC2)cc1)N/N=C/c1ccc(O)c(O)c1O` gave TRPC6 activator inactive, TRPC4 inh inactive, TRPC4 agonist inactive, TRPC4 potent inactive, TRPC6 inh inactive and Kir21 block 0.62.
For COc1cccc(N=Nc2c(N)[nH][nH]c2=O)c1 the results were TRPC6 activator inactive, TRPC4 inh inactive, TRPC4 agonist inactive, TRPC4 potent 14*, TRPC6 inh inactive and Kir21 block -2.3.
`CSc1cccc(NC(=O)NNC(=O)C2CCN(S(=O)(=O)N(C)C)CC2)c1` gave TRPC6 activator inactive, TRPC4 inh inactive, TRPC4 agonist inactive, TRPC4 potent inactive, TRPC6 inh inactive and Kir21 block 0.89.
`COc1ccc(S(=O)(=O)N2CCOCC2)cc1Br` gave TRPC6 activator inactive, TRPC4 inh inactive, TRPC4 agonist inactive, TRPC4 potent inactive, TRPC6 inh inactive and Kir21 block 1.6.
CN(CCc1ccccn1)C(=O)CC1C(=O)NCCN1Cc1cccc(F)c1 (configuration not stated) was read as TRPC6 activator inactive, TRPC4 inh inactive, TRPC4 agonist 186*, TRPC4 potent inactive, TRPC6 inh inactive and Kir21 block -0.27.
CC1CCCCN1S(=O)(=O)c1ccc(C(=O)N(CCCN(C)C)c2nc3ccc(Br)cc3s2)cc1 (configuration not stated) was read as TRPC6 activator inactive, TRPC4 inh inactive, TRPC4 agonist 143*, TRPC4 potent inactive, TRPC6 inh inactive and Kir21 block 1.2.
For COc1cc(CNC2CCCC2)cc(Cl)c1OCc1ccc(F)cc1 the results were TRPC6 activator inactive, TRPC4 inh -7*, TRPC4 agonist inactive, TRPC4 potent inactive, TRPC6 inh inactive and Kir21 block -5*.
`CC(C)COc1ccc(S(=O)(=O)NNC(=O)c2cc3ccccc3o2)cc1` gave TRPC6 activator inactive, TRPC4 inh inactive, TRPC4 agonist inactive, TRPC4 potent inactive, TRPC6 inh inactive and Kir21 block 0.83.
`COc1cc2ccccc2c2c1CCCC2=O` gave TRPC6 activator inactive, TRPC4 inh -6*, TRPC4 agonist inactive, TRPC4 potent inactive, TRPC6 inh inactive and Kir21 block -1.1.

Screening data deposited in PubChem by Johns Hopkins Ion Channel Center.
